Experimental data of several laboratories.
In brackets after ≈: the same amount, converted by molar mass.
ABCB1: ATP-dependent translocase ABCB1 (ABCB1, Homo sapiens, UniProt P08183)

SMILES	target or system	assay	system	setting	endpoint	value
COCCc1ccc(OCC(O)CNC(C)C)cc1 (centres unmarked)	ABCB1	–	MDCK-MDR1	5 µM	Papp B→A	31.5 ×10⁻⁶ cm/s
CCn1cnc2c(=O)[nH]c(N)nc21.NCCNCCN.[Pt+2]	Jurkat	cell growth or viability, WST-1	–	–	IC50	> 100 µM
C[C@]12CCCN1CC1=NNC(=O)c3cc(F)cc4[nH]c2c1c34	ABCB1	–	MDCK-MDR1	1 µM	Papp B→A	36.4 ×10⁻⁶ cm/s
CC1(C)CCC2(CC1)N[C@@H](C(=O)N[C@@H]1CC[C@@H](C(N)=O)OC1)[C@H](c1ccnc(Cl)c1F)[C@]21C(=O)Nc2cc(Cl)ccc21	ABCB1	–	Caco-2	10 µM, 2 h	efflux ratio	9.3
CC[C@H](C)[C@H](NC(=O)[C@H](Cc1ccccc1)NC(=O)[C@H](Cc1ccc(O)cc1)NC(=O)[C@@H]1CCCN1C(=O)[C@@H](N)Cc1ccc(O)cc1)C(=O)N[C@H](CCCCN)C(=O)N[C@@H](CC(C)C)C(=O)NCC(=O)N[C@H](CCCCN)C(=O)NCC(=O)N[C@@H](CCC(=O)O)C(=O)N[C@H](C(=O)N[C@@H](CC(N)=O)C(=O)N[C@@H](CC(C)C)[C@@H](O)CC(=O)N[C@H](C(=O)N[C@@H](C)C(=O)N[C@@H](CCC(=O)O)C(=O)N1CCC[C@@H]1C(=O)N[C@@H](CCCCNC(=O)CCC(=O)O[C@H]1CC[C@@]2(C)C(=CC[C@H]3[C@@H]4CC[C@H]([C@H](C)CCCC(C)C)[C@@]4(C)CC[C@@H]32)C1)C(N)=O)C(C)C)C(C)C	–	–	aqueous buffer	pH 6.5	thermodynamic solubility	55 µg/mL (≈ 20.5 µM)
CC[C@@H]1CN(C(=O)NCC(F)(F)F)C[C@@H]1c1cnc2cnc3[nH]ccc3n12	–	–	beagle dog, plasma	oral, 1 mg/kg, single dose	MRT(0-t)	9.27 h
CC(C)CCC[C@@H](C)[C@H]1CC[C@H]2[C@@H]3CC=C4C[C@@H](OC(=O)CCC(=O)NCCCC[C@H](NC(=O)[C@H]5CCCN5C(=O)[C@H](CCC(=O)O)NC(=O)[C@H](C)NC(=O)[C@@H](NC(=O)C[C@H](O)[C@H](CC(C)C)NC(=O)[C@H](CC(N)=O)NC(=O)[C@@H](NC(=O)[C@H](CCC(=O)O)NC(=O)CNC(=O)[C@@H](CCCCN)NC(=O)CNC(=O)[C@H](CC(C)C)NC(=O)[C@@H]5CCCN5C(=O)[C@@H](CCCCN)NC(=O)[C@H](Cc5ccccc5)NC(=O)[C@H](Cc5ccc(O)cc5)NC(=O)[C@@H]5CCCN5C(=O)[C@@H](N)Cc5ccc(O)cc5)C(C)C)C(C)C)C(N)=O)CC[C@]4(C)[C@H]3CC[C@]12C	–	–	aqueous buffer	pH 6.5	thermodynamic solubility	> 500 µg/mL
O=C(O)CSc1nnc(Br)n1-c1ccc(C2CC2)c2ccccc12	Multidrug and toxin extrusion protein 2 (SLC47A2, Homo sapiens, UniProt Q86VL8)	transporter uptake, inhibitor	HEK293	1 µM, 2 min	inhibition	-21%
O=C1CC(N(CCc2ccccc2)C(=S)Nc2ccccc2)C(=O)N1c1ccc(Br)cc1 (centres unmarked)	Jurkat	cell growth or viability, ATP luminescence	–	18 h	CC50	< 20 µM
CC1=NN(c2ccc(C)c(C)c2)C(=O)/C1=N\Nc1cccc(-c2cccc(C(=O)O)c2)c1O	LN-229	cell growth or viability	–	72 h	IC50	20 to 30 µM
Cc1cc(-c2ccc(C(F)(F)F)cn2)[nH]c1C(=O)N[C@H](CN)c1nc(CO)cs1	Cf2Th-CCR5	cell growth or viability, MTS	–	48 h	CC50	> 47 µM
COc1ccc(S(=O)(=O)ON=C2C=C(C)C(=O)C(C)=C2)cc1	LNCaP	cell growth or viability	–	–	CC50	3.54 µM
Cc1cc(-c2ccc(C(F)(F)F)cn2)[nH]c1C(=O)N[C@@H](CN)c1ncc(CO)s1	Cf2Th-CCR5	cell growth or viability, MTS	–	48 h	CC50	> 47 µM
O=C(CCCCCCC(=O)Nc1ccc(CC[18F])cc1)NO	LNCaP	–	male nude, tumour	intravenous, 2 h, tumour-bearing	tracer uptake	1.5 %ID/g
